A word on the Tmax: it is the time at which the peak concentration occurs. A word on the IC50: it is the midpoint of a concentration-inhibition curve. A high value points to weaker potency. In general, solubility refers to the dissolved amount per volume that the medium holds. High values mean a readily soluble substance, low ones a poorly soluble substance. By bioavailability is commonly meant the share of a dose that reaches the circulation, judged against a reference dose that is usually intravenous. What is called clearance is the volume of plasma or blood freed of the substance per unit of time. A high value points to efficient removal. In general, Cmax refers to the peak of the concentration-time curve. Usually Vd stands for the apparent volume that relates the amount in the body to the concentration in plasma or blood. A high value points to extensive tissue distribution. Broadly, the AUC is concentration integrated over time. High values mean high exposure, low ones low exposure. One may read the Kp as tissue or fluid exposure divided by exposure in the circulation. As usually defined, the logD is lipophilicity at a set pH, counting ionised and neutral species. A high value points to higher lipophilicity.

The nature of data set [1]: Tmax in mouse at 10 mg/kg, po. The format is ADME, organism-based. Set-up: dose 10 mg/kg, route oral. The settings on record: in vivo. The gist of the method: (§1)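 Single 10 mg/kg oral dose to mice in DMA/PG/(20% HPβCD in saline) 10/10/80. Values are the mean of three mice.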
Data set [2] has as its target Long-chain fatty acid transport protein 1 (Mus musculus, UniProt Q60714). In words: Inhibition of mouse FLAG-tagged FATP1-mediated [1-14C] oleic acid conversion to [1-14C] oleoyl-CoA after 20 mins by scintillation counting analysis. The procedure, abridged:
(§2)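 Purified FLAG-tagged human or mouse FATP1 run in a cell-free acyl-CoA synthetase assay. Protein incubated with 10 µM [1-14C]oleic acid, 0.5 mM ATP, 0.5 mM CoA, 5 mM MgCl2, 30 mM NaCl, 0.05% Triton X-100 and 2 mM DTT in 100 mM Tris-HCl pH 7.4 for 20 min at 37 °C. Free oleate removed by heptane washes. Aqueous-phase radioactivity counted by scintillation. FLAG-luciferase background subtracted. IC50 is the mean of n ≥ 2.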

Data set [3] is described as follows: Plasma protein binding in mouse at 10 mg/kg, po. The format is ADME, organism-based. Set-up: dose 10 mg/kg, route oral. The settings on record: read-out: PPB (converted). The procedure, abridged:
(§3)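 Unbound fraction (%) measured in mouse plasma.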

Data set [4] is described as follows: Solubility in Japanese Pharmacopoeia first fluid. The format is physicochemical. The conditions noted are these: pH 1.2.
Data set [5] can be described thus: Oral bioavailability in mouse at 10 mg/kg. The settings on record: in vivo. The format is ADME, organism-based.
The nature of data set [6]: Clearance in mouse at 5 mg/kg, iv. The format is ADME, organism-based. Set-up: dose 5 mg/kg, route intravenous. The settings on record: in vivo.
A short description of data set [7]: Cmax in mouse at 10 mg/kg, po. The format is ADME, organism-based. Set-up: dose 10 mg/kg, route oral. The settings on record: in vivo. The gist of the method: as §1
The nature of data set [8]: Solubility in Japanese Pharmacopoeia second fluid. The format is physicochemical. The settings on record: pH 6.8.
The subject of data set [9] is Mus musculus. Nature of the data set: Free Cmax in mouse at 10 mg/kg, po. The format is ADME, organism-based. Set-up: dose 10 mg/kg, route oral. The settings on record: in vivo. The procedure, abridged: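 Free Cmax calculated as plasma unbound fraction (%) multiplied against the […], from mice given 10 mg/kg orally in DMA/PG/(20% HPβCD/saline) 10/10/80, n = 3.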

Data set [10] deals with Mus musculus. Nature of the data set: In vivo inhibition of FATP1 in high-fat diet fed mouse assessed as decrease in triglyceride content in soleus muscle at 10 to 100 mg/kg, po after 4 weeks. The format is functional, organism-based. The gist of the method: (§4)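 Mice kept on a high-fat diet for 4 weeks and given the compound orally at 3/10/30, 10/30/100 or 1/10/100 mg/kg. The 1–100 mg/kg series was run for 3 weeks. Triglyceride content measured in liver, white gastrocnemius and soleus, compared against HFD vehicle controls, P < 0.05.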

Data set [11] has as its system Mus musculus. In words: In vivo inhibition of FATP1 in high-fat diet fed mouse assessed as decrease in triglyceride content in liver at 10 to 100 mg/kg, po after 4 weeks. The format is functional, organism-based. The gist of the method:
as §4

A short description of data set [12]: Volume of distribution in mouse at 5 mg/kg, iv. The format is ADME, organism-based. The conditions noted are these: in vivo. Set-up: dose 5 mg/kg, route intravenous.
Data set [13] in a line: AUC in mouse at 10 mg/kg, po. The format is ADME, organism-based. Set-up: dose 10 mg/kg, route oral. The settings on record: plasma. The procedure, abridged: as §1
A short description of data set [14]: Ratio of drug uptake in soleus muscle to plasma in mouse at 10 mg/kg, po after 1 week of repeated compound administration. The format is ADME, organism-based. Set-up: dose 10 mg/kg, route oral. The gist of the method:
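Mice received repeated oral dosing at 10 mg/kg for 1 week. Soleus and plasma concentrations measured 3 h after dosing. Kp taken as the soleus-to-plasma ratio.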

Data set [15] in a line: 1-Octanol-phosphate buffered saline distribution coefficient, log D of the compound at pH 7.4. The format is physicochemical. The gist of the method:
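logD measured by partitioning between 1-octanol and phosphate-buffered saline, pH 7.4.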

Data set [16] can be described thus: Metabolic stability in mouse liver microsomes assessed as compound remaining after 0.5 hr. The format is ADME, Microsome. The conditions noted are these: read-out: Stability. The procedure, abridged:
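Test compound incubated 0.5 h with mouse liver microsomes. Result given as percent of parent remaining.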
In general terms: Liver microsomes are a subcellular fraction often used to study metabolism.

The nature of data set [17]: Fraction unbound in mouse plasma at 10 mg/kg, po. Set-up: dose 10 mg/kg, route oral. The format is ADME, organism-based. The gist of the method: as §3
Data set [18] deals with Long-chain fatty acid transport protein 1 (Homo sapiens, UniProt Q6PCB7). Nature of the data set: Inhibition of human FLAG-tagged FATP1-mediated [1-14C] oleic acid conversion to [1-14C] oleoyl-CoA after 20 mins by scintillation counting analysis. The gist of the method:
as §2

In data set [19] the test system is Mus musculus. Nature of the data set: In vivo inhibition of FATP1 in high-fat diet fed mouse assessed as decrease in triglyceride content in white gastrocnemius muscle at 10 to 100 mg/kg, po after 4 weeks. The format is functional, organism-based. The gist of the method:
as §4

Data set [20] concerns Mus musculus. Nature of the data set: In vivo inhibition of FATP1 in high-fat diet fed mouse assessed as decrease in triglyceride content in white gastrocnemius muscle at 3 to 30 mg/kg, po after 4 weeks. The format is functional, organism-based. The procedure, abridged:
as §4

Data set [21] relates to Mus musculus. Nature of the data set: In vivo inhibition of FATP1 in high-fat diet fed mouse assessed as decrease in triglyceride content in liver at 3 to 30 mg/kg, po after 4 weeks. The format is functional, organism-based. The gist of the method:
as §4

Data set [22] can be described thus: Clearance in mouse at 1 mg/kg, iv. Set-up: dose 1 mg/kg, route intravenous. The settings on record: in vivo. The format is ADME, organism-based. The gist of the method: (§5)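 Single 1 mg/kg intravenous dose to mice in DMA/PG/(20% HPβCD in saline) 10/10/80. Values are the mean of two mice.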
Data set [23] can be described thus: Volume of distribution in mouse at 1 mg/kg, iv. The format is ADME, organism-based. Set-up: dose 1 mg/kg, route intravenous. The settings on record: in vivo. The procedure, abridged:
as §5

The test system of data set [24] is Mus musculus. Nature of the data set: In vivo inhibition of FATP1 in high-fat diet fed mouse assessed as decrease in triglyceride content in soleus muscle at 3 to 30 mg/kg, po after 4 weeks. The format is functional, organism-based. The gist of the method: as §4
Data set [25] deals with Mus musculus. In words: In vivo inhibition of FATP1 in high-fat diet fed mouse assessed as decrease in triglyceride content in white gastrocnemius muscle at 1 to 100 mg/kg, po after 3 weeks.
In data set [26] the test system is Mus musculus. Nature of the data set: In vivo inhibition of FATP1 in high-fat diet fed mouse assessed as decrease in triglyceride content in liver at 1 to 100 mg/kg, po after 3 weeks.
Data set [27] concerns Mus musculus. Nature of the data set: In vivo inhibition of FATP1 in high-fat diet fed mouse assessed as decrease in triglyceride content in soleus muscle at 1 to 100 mg/kg, po after 3 weeks.

SMILES strings stand for the structures. Values after ≈ are worked out from the molar mass of the structure shown. Active and inactive are the calls of the source. The calls are words filed in the database; no cut-off is given here.

Chain of Long-chain fatty acid transport protein 1 (Homo sapiens, UniProt Q6PCB7) (Q6PCB7 whole entry): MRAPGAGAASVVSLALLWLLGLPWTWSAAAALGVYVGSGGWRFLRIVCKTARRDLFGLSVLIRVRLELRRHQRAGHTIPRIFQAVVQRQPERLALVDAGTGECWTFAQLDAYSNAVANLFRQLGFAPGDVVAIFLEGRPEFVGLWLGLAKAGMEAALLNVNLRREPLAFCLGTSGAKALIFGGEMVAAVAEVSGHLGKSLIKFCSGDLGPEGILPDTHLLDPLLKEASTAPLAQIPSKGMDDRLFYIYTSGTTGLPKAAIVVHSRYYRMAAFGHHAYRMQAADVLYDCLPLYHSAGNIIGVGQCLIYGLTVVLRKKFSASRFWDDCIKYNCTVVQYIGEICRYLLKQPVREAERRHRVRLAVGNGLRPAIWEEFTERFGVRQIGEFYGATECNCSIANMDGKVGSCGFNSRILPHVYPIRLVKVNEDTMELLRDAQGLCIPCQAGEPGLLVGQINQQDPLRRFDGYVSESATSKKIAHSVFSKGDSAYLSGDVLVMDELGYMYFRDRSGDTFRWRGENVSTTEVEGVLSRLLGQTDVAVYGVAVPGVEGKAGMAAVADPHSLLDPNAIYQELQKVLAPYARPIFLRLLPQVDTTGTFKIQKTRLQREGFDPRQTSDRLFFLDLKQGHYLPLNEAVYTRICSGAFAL
Chain of Long-chain fatty acid transport protein 1 (Mus musculus, UniProt Q60714) (Q60714 whole entry): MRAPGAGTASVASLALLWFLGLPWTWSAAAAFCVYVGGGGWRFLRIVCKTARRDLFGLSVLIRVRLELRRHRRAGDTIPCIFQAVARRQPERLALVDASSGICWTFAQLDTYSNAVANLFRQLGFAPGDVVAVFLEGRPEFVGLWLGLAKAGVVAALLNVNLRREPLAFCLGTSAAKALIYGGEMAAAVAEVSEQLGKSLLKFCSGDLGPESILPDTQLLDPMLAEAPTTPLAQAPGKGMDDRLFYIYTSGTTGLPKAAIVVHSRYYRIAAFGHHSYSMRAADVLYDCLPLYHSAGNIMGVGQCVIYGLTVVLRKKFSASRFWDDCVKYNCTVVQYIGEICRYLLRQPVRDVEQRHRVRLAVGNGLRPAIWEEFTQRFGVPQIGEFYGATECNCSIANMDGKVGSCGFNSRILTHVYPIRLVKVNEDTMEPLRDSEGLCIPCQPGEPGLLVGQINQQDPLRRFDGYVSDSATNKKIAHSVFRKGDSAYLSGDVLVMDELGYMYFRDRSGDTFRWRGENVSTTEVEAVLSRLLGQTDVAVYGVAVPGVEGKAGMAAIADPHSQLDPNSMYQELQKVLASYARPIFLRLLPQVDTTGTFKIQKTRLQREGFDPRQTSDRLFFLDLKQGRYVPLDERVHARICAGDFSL

Take `CC1CCc2sc(NC(=O)CN3CCN(c4ccc(F)cc4)CC3)nc2C1` (stereo not given): in data set [1], the Tmax is 15 min. Besides, the IC50 in data set [2] was determined as 5.1 µM; in [18], 0.026 µM. For the same compound, the fraction unbound in [3] and in [17] was 0.0043 each time. The solubility in [4] turned out to be 0.54 mg/mL (≈ 1390 µM); in [8], 0.0007 mg/mL (≈ 1.8 µM). The bioavailability in data set [5] amounted to 62%. The clearance in data set [6] is 2.76 L/h/kg. The highest level in [7] (Cmax) was 1.8 µg/mL. The compound further yielded a fCmax in [9] of 0.0077 µg/mL. Moreover, the inhibition entry in data set [10], in data set [11] and in data set [19] was “inactive” in each case. This compound returned a Vd in data set [12] of 1.5 L/kg. In addition, the area under the curve (AUC) in data set [13] was found to be 2.3 µg·h/mL. In addition, in data set [14], the Kp at 168 h was 0.33. In data set [15], the logD stood at 5.1. Also, in [16], the remaining at 0.5 h stood at 30%.
With `Cc1nc2ccccn2c1C(=O)CN1CCN(c2ccc(F)cn2)CC1`, the inhibition entry in [20], in data set [21] and in data set [24] was “inactive” each time. Further, in [1], the time of peak concentration (Tmax) is 19.8 min. Also, the IC50 amounted to 0.39 µM in data set [2] and 0.43 µM in data set [18]. Further, the solubility in [4] was above 0.7 mg/mL; in [8], 0.35 mg/mL (≈ 990 µM). In data set [5], this compound gave a bioavailability of 21%. Also, the highest level in [7] (Cmax) was 2.2 µg/mL. The same compound yielded a fCmax in [9] of 0.61 µg/mL. Also, in data set [22], the clearance is 0.384 L/h/kg. In [23], this compound displayed a Vd of 0.2 L/kg. In [13], this compound yielded an exposure (AUC) of 5.5 µg·h/mL. In addition, the Kp at 168 h in data set [14] came out at 1.1. In data set [15], this compound displayed a pH-dependent lipophilicity (logD) of 2.8. For the same compound, the remaining at 0.5 h in data set [16] came out at 52%. In [17], the fraction unbound amounted to 0.275.
On to `O=C(CN1CCN(c2ccc(F)cn2)CC1)Nc1nc2c(s1)CCCC2`, for which, in data set [1], the Tmax is 19.8 min. Besides, the IC50 in data set [2] came to 0.6 µM; in [18], 0.046 µM. Moreover, the solubility in data set [4] came to 0.7 mg/mL (≈ 1860 µM); in data set [8] it was 0.0024 mg/mL (≈ 6.39 µM). The inhibition entry in [25], in data set [26] and in data set [27] was “inactive” each time. The same compound yielded a bioavailability in data set [5] of 100%. For the same compound, the Cmax in data set [7] stood at 5.5 µg/mL. Besides, in data set [9], the fCmax was 0.0083 µg/mL. The compound also yielded a clearance in data set [22] of 0.3 L/h/kg. In [23], the volume of distribution (Vd) is 0.57 L/kg. Also, in data set [13], the AUC was determined as 36 µg·h/mL. For the same compound, the partition ratio (Kp) at 168 h in [14] was 0.03. This compound also registered a logD in data set [15] of 4.1. Further, the remaining at 0.5 h in data set [16] turned out to be 63%. In addition, the fraction unbound in data set [17] is 0.0015.

The values are drawn from ChEMBL document CHEMBL2375259, “Arylpiperazines as fatty acid transport protein 1 (FATP1) inhibitors with improved potency and pharmacokinetic properties” (Bioorg Med Chem Lett, 2013).
